From ChEMBL document CHEMBL4513216, “Probing the Open Global Health Chemical Diversity Library for Multistage-Active Starting Points for Next-Generation Antimalarials” (ACS Infect Dis, 2020)

Assay: Toxicity liver stage against HepG2, at 10uM
Format: cell-based
Design: test concentration 10 uM, cell line HepG2-A16-CD81EGFP
Details: human, HepG2-A16-CD81EGFP cells; read-out: INHIBITION
Procedure, shortened: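 Uninfected HepG2-A16-CD81EGFP cells, 3 × 10^3 per well, 1536-well, plated on prespotted compound at 10 μM final, parasite-free screening media added to match infected plates; puromycin 10 μM positive, DMSO 0.5% negative; run in parallel with 48 h PbLuc assay at 37 °C, 5% CO2; viability by CellTiter-Glo luminescence, normalized to controls.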

Compound | cytotoxicity at 10 µM [%]
COc1cccc(CNC(=O)CCNS(=O)(=O)c2ccc(C)cc2)c1 | -137
O=C(NC[C@H]1OC[C@@H](NCc2ccccn2)[C@@H]1O)N1CCOCC1 | 0.15
COC(=O)CC(c1ccc(O)c(Cl)c1)c1oc(C)cc(=O)c1O (stereo unspecified) | -8.59
O=c1nc(SCc2ccncc2)c2c(n1CCO)CCC2 | 6.9
O=C(c1cn(-c2cc(N3CCSCC3)ncn2)cn1)N1CCOCC1 | 14.9
COCCN(Cc1ccoc1)S(=O)(=O)c1ccc(F)c(Cl)c1 | -7.93
CCC(CC)C(=O)N1CCOC2(CNC2)C1 | -0.184
Cc1ccccc1N1CC2(CCN(S(=O)(=O)c3ccccc3)C2)CC1=O (stereo unspecified) | 6.24
O=C(c1n[nH]c2c1CCN(Cc1nccs1)C2)N1CCOCC1 | -144
COCCn1cc2c(n1)C(CNS(C)(=O)=O)OCC2 (stereo unspecified) | 0.763
CC(C)CCC(=O)N1CC[C@@H]2[C@H](CC1)N(S(C)(=O)=O)CCS2(=O)=O | 3.7
CCS(=O)(=O)N1CCC2(CC(=O)N(c3ccc4c(c3)OCO4)C2)C1 (stereo unspecified) | 9.17
Cc1noc([C@H]2C[C@H]3OCC[C@H]3N(S(C)(=O)=O)C2)n1 | -115
COC[C@@]12CCO[C@@H]1CCN(C(=O)c1ccc(F)c(F)c1)C2 | -2.59
c1ccc2c(c1)COC1(CCCCC1)N2 | -11.1
CC1CCc2nc(O)c(C(=O)NCc3ccncc3)cc2C1 (stereo unspecified) | -1.37
O=C(NCCn1ccc(-c2ccccn2)n1)C1CC1 | 7.49
CCOc1ccc(CNCCCn2ccnc2)cc1Br | -6.81
O=c1nc(CNc2ccccc2)[nH]n1Cc1ccccc1 | 4.13

Compound | cytotoxicity at 10 µM [%]
O=C(Cn1ccc2ccc(Br)cc21)NCc1ccc(C(=O)O)cc1 | 6.46
CC(C)Oc1ccccc1C1CC(=O)Nc2c1cnn2C (stereo unspecified) | 2.09
CCOCC1CN(Cc2ccoc2)Cc2ncn(CC3CC3)c21 (stereo unspecified) | -14.5
COCC(=O)N1Cc2cn(C)nc2C(COc2cccnc2)C1 (stereo unspecified) | -11
CCOc1cc(C(=O)n2cccn2)cc(OCC)c1OCC | 2.83
CCCN(c1ccccc1C(=O)O)S(=O)(=O)c1cccc2cccnc12 | -3.89
CCC(Oc1ccccc1)c1nn2c(CN(CC)CC)nnc2s1 (stereo unspecified) | 4.91
Cn1cc(CN2CCc3nc4sccc4c(=O)n3CC2)cn1 | -2.19
CCOc1ccc(N(CCC#N)C(=O)c2ccc(OC)nc2)cc1 | 2.52
Cc1ccc(C)c(SCC(=O)Nc2cccc(C(=O)N(C)C)n2)c1 | -9.9
Cc1cc(F)cc(NC(=O)N(C)CC(C)(CO)CO)c1 | -1.44
Cc1c(C(=O)N2CCC2(C)C)nnn1-c1cccc2cnccc12 | -2.15
Cc1cc(N(C)C)nc(N2CCCC2c2ccccn2)n1 (stereo unspecified) | 3.16
CN(Cc1ccc(F)c(F)c1)Cc1cc2c(cc1Br)OCCO2 | -140
c1cc(CCn2ccc(NC3CCSCC3)n2)ccn1 | 5.55
COC(=O)CCCN(C)C(c1cccnc1)c1ccc(F)cc1F (stereo unspecified) | -0.665
Cc1ccc(CC(NC(=O)CCS(C)(=O)=O)c2ccccn2)cc1 (stereo unspecified) | -11
CC(Nc1ccc(Br)cc1)c1nc(C2CC2)no1 (stereo unspecified) | 6.27
Cc1nnc(CN(Cc2cccc3c2OCO3)CC2CCCO2)n1C (stereo unspecified) | 3.93

Compound | cytotoxicity at 10 µM [%]
O=C(CN1CC(n2cccn2)C1)NCC1(c2ccccc2)CCC1 | -3.14
CN(C)c1ncccc1CNC(=O)N1CCN(C)c2ccccc2C1 | 4.72
COc1c(CNCc2ccc(N3CCOCC3)nc2)c(C)nn1C | 9.5
CCc1nnc(SC2CCCN(c3cnn(C)c3)C2=O)n1C (stereo unspecified) | 2.68
O=C(Cn1cc(I)cn1)N1CCOCC1 | -10.2
Cc1cn(CC(=O)NCC(=O)NC2CC2)c2ccccc12 | -0.966
O=C(CSc1ccc2c(c1)OCCO2)NS(=O)(=O)c1ccccc1Cl | -4.46
COCC(NC(=O)c1ccco1)c1cccc(C(F)(F)F)c1 (stereo unspecified) | -3.96
CCCN(C)c1ccc(C(=O)Nc2c(C)nn(C(C)C)c2C)cc1 | -2.84
CN(CCN1CCOCC1)C(=O)CCCOCCc1ccccc1 | -1.28
CC1CN(C)c2ccccc2CN1C(=O)c1ccncc1F (stereo unspecified) | -16.9
CCN(CCS(=O)(=O)CC)CC1CCCO1 (stereo unspecified) | -0.157
CN(CCNC(=O)N1CCCC1)C(=O)OC(C)(C)C | 3.97
COC1CCN(C(=O)c2ccccc2NCc2cccnc2)CC1 | -7.22
CC(C)C(c1cccnc1)N(C)C(=O)Cc1ccc(O)cc1 (stereo unspecified) | -1.03
CCOc1ccc(C#N)cc1NC(=O)N1CCC(n2cncn2)CC1 | 20.3
CCOCCCNC(=O)NC(C)c1ccc(-n2cncn2)cc1 (stereo unspecified) | 3.31
Cn1ncc2cnn(CC(O)COCc3ccccc3Cl)c2c1=O (stereo unspecified) | 3.8
